In ChEMBL document CHEMBL1144645, “The discovery of highly selective erbB2 (Her2) inhibitors for the treatment of cancer” (Bioorg Med Chem Lett, 2007):

Key:
[1] = target: Epidermal growth factor receptor and ErbB2 (HER1 and HER2) (Homo sapiens) (UniProt P04626+P00533); assay: Selectivity for erbB2 over EGFR; assay type: protein assay
Outline: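 Cell selectivity: IC50 ratio between two NIH3T3 lines run under identical conditions, one carrying human EGFR and one carrying the EGFR-extracellular/erbB2-intracellular chimera. Each line takes 2 h inhibitor, then 15 min human recombinant EGF. Phosphotyrosine measured with HRP-PY-54 and TMB at 450 nm.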

[2] = target: T1, Receptor tyrosine-protein kinase erbB-2 (Homo sapiens, UniProt P04626); assay: Inhibition of erbB2 in NH3T3 cells; assay type: cell-based
Outline: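 NIH3T3 cells expressing a chimera of EGFR extracellular and erbB2 intracellular domains are plated, exposed to inhibitor for 2 h, then stimulated with human recombinant EGF for 15 min. Receptor phosphotyrosine read with HRP-PY-54 antibody and TMB, A450. IC50 is the mean of at least two experiments.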

[3] = target: T1, Receptor tyrosine-protein kinase erbB-2; assay: Inhibition of erbB2 expressed in Sf9 cells
Outline: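 GST-tagged erbB2 intracellular domain (residues 675–1255) made in baculovirus/Sf9 and purified; ~15 ng enzyme phosphorylates poly(Glu,Tyr) with 1 mM ATP plus inhibitor over 6 min. Phosphotyrosine detected by HRP-PY-54 antibody and TMB, A450. IC50 is the mean of at least two experiments.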

[4] = Volume of distribution in rat at 2 mg/kg, iv; assay type: ADME, organism-based; set-up: dose 2 mg/kg, route intravenous; conditions: in vivo, read-out: Vdss
Outline: (§1)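 Single 2 mg/kg IV dose (HCl salt) to define clearance, volume of distribution and half-life; oral arm given 5 mg/kg in 0.5% methylcellulose to derive bioavailability (F).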

[5] = Clearance in rat at 2 mg/kg, iv; assay type: ADME, organism-based; set-up: dose 2 mg/kg, route intravenous; conditions: in vivo; outline: as §1
[6] = Half life in rat at 2 mg/kg, iv after 1 hr; assay type: ADME, organism-based; set-up: dose 2 mg/kg, route intravenous; conditions: in vivo; outline: as §1
[7] = Bioavailability in rat at 5 mg/kg, po; assay type: ADME, organism-based; conditions: in vivo; outline: as §1

T1 sequence (P04626 whole entry, the tested form may be a part): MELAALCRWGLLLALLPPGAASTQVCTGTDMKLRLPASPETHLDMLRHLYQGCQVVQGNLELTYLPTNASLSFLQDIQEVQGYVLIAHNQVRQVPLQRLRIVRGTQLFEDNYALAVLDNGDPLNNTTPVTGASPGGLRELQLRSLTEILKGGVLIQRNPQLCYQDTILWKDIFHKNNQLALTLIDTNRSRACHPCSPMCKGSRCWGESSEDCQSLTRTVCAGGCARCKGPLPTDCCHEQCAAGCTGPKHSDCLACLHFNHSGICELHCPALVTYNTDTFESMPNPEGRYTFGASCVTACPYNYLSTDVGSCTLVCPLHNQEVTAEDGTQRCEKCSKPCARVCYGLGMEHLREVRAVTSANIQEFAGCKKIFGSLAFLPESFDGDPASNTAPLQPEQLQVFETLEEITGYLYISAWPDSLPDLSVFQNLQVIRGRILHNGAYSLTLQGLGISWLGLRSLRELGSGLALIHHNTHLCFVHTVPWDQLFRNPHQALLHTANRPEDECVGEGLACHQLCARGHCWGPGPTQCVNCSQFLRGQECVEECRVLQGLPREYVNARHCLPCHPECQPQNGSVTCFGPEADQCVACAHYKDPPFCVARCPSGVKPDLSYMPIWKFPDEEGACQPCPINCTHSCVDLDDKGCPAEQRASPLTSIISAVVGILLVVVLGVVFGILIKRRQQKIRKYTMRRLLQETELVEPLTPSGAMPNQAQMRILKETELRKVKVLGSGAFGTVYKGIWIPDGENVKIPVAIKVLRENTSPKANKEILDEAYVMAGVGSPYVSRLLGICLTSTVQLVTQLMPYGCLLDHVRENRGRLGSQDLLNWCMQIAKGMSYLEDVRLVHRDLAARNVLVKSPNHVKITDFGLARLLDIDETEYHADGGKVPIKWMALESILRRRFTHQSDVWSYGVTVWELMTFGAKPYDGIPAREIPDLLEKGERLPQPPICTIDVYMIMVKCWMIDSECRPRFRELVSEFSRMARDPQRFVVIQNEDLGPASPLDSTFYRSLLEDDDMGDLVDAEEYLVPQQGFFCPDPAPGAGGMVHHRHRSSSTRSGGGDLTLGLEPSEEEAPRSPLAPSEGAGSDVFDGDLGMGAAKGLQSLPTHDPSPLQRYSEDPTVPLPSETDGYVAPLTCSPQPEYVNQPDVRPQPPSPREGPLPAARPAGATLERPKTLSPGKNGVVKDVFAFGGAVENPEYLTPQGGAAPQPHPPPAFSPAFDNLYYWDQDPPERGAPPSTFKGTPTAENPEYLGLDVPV

Row | Structure (SMILES) | Selectivity ratio [1] | IC50 [2] | IC50 [3] | Vd [4] | clearance [5] | half-life [6] | bioavailability [7]
1 | Cc1cc(Nc2ncnc3cnc(NCCN4CCOCC4)cc23)ccc1Oc1ccc(C(=O)NCC(C)(C)C)cc1 | 230 | 15 nM | 280 nM |  |  |  | 
2 | COCCOc1cc2ncnc(Nc3ccc(OC4CCN(C(=O)Nc5c(F)cccc5F)CC4)c(C)c3)c2cc1OCCOC | 6.5 | 840 nM | 230 nM |  |  |  | 
3 | COc1ccc2ncnc(Nc3ccc(OC4CCN(C(=O)Nc5c(F)cccc5F)CC4)c(C)c3)c2c1 | 11 | 250 nM | 46 nM |  |  |  | 
4 | CNC(=O)c1cccc(Oc2ccc(Nc3ncnc4ccc(C#CCNC(=O)COC)cc34)cc2C)c1 |  |  | > 10000 nM |  |  |  | 
5 | COCC(=O)NCC#Cc1ccc2ncnc(Nc3ccc(Oc4ccc(C(=O)NC(C)(C)C)cc4)c(C)c3)c2c1 |  |  | > 10000 nM |  |  |  | 
6 | COCC(=O)NCC#Cc1ccc2ncnc(Nc3ccc(Oc4cccc(C(=O)NC5CCC5)c4)c(C)c3)c2c1 | > 64 | 160 nM | 230 nM |  |  |  | 
7 | COCC(=O)NCC#Cc1ccc2ncnc(Nc3ccc(Oc4cccc(C(=O)N(C)C)c4)c(C)c3)c2c1 |  |  | > 10000 nM |  |  |  | 
8 | COCC(=O)NCC#Cc1ccc2ncnc(Nc3ccc(Oc4ccc(C(=O)Nc5ccccc5)cc4)c(C)c3)c2c1 |  |  | > 10000 nM |  |  |  | 
9 | CNC(=O)c1ccc(Oc2ccc(Nc3ncnc4ccc(C#CCNC(=O)COC)cc34)cc2C)cc1 |  |  | > 10000 nM |  |  |  | 
10 | Cc1cc(Nc2ncnc3cnc(N(C)C)cc23)ccc1Oc1ccc(C(=O)NCC(C)(C)C)cc1 | > 770 | < 10 nM | 48 nM |  |  |  | 
11 | COCC(=O)NCC#Cc1ccc2ncnc(Nc3ccc(OC4CCN(C(=O)COC)CC4)c(C)c3)c2c1 |  |  | > 10000 nM |  |  |  | 
12 | COCC(=O)NCC#Cc1ccc2ncnc(Nc3ccc(Oc4cccc(C(=O)NCC(C)(C)C)c4)c(C)c3)c2c1 | 91 | 110 nM | 130 nM |  |  |  | 
13 | COCCOc1cc2ncnc(Nc3ccc(OC4CCN(C(=O)C5CCCC5)CC4)c(C)c3)c2cc1OCCOC | > 19 | 530 nM | 77 nM |  |  |  | 
14 | COCC(=O)NCC#Cc1ccc2ncnc(Nc3ccc(OC4CCN(C(=O)Nc5c(F)cccc5F)CC4)c(C)c3)c2c1 | > 53 | 190 nM | 76 nM |  |  |  | 
15 | COc1cc2ncnc(Nc3ccc(OC4CCN(C(=O)Nc5c(F)cccc5F)CC4)c(C)c3)c2cc1OC | 23 | 67 nM | 19 nM |  |  |  | 
16 | COCC(=O)NCC#Cc1ccc2ncnc(Nc3ccc(OC4CCN(C)CC4)c(C)c3)c2c1 |  |  | > 10000 nM |  |  |  | 
17 | COCC(=O)NCC#Cc1ccc2ncnc(Nc3ccc(OC4CCNCC4)c(C)c3)c2c1 |  |  | > 10000 nM |  |  |  | 
18 | COCC(=O)NCC#Cc1ccc2ncnc(Nc3ccc(Oc4ccc(C(=O)N(C)C)cc4)c(C)c3)c2c1 |  |  | > 10000 nM |  |  |  | 
19 | CNc1cc2c(Nc3ccc(Oc4ccc(C(=O)NCC(C)(C)C)cc4)c(C)c3)ncnc2cn1 | 230 | 13 nM | 30 nM |  |  |  | 
20 | COCC(=O)NCC#Cc1ccc2ncnc(Nc3ccc(Oc4ccc(C(=O)NCC(C)(C)C)cc4)c(C)c3)c2c1 | 200 | 23 nM | 140 nM |  |  |  | 
21 | COCC(=O)NCC#Cc1ccc2ncnc(Nc3ccc(Oc4cccc(C(=O)Nc5ccccc5)c4)c(C)c3)c2c1 |  |  | 140 nM |  |  |  | 
22 | COCCOc1ccc2ncnc(Nc3ccc(OC4CCN(C(=O)Nc5c(F)cccc5F)CC4)c(C)c3)c2c1 | > 300 | 33 nM | 27 nM |  |  |  | 
23 | COCC(=O)NCC#Cc1ccc2ncnc(Nc3ccc(OC4CCN(C(=O)C5CCC5)CC4)c(C)c3)c2c1 | > 200 | 51 nM | 150 nM |  |  |  | 
24 | COCC(=O)NCC#Cc1ccc2ncnc(Nc3ccc(OC4CCN(C(=O)c5cccc(Cl)c5)CC4)c(C)c3)c2c1 | 92 | 75 nM | 210 nM |  |  |  | 
25 | COc1cc2ncnc(Nc3ccc(Oc4ccc(C(=O)NCC(C)(C)C)cc4)c(C)c3)c2cc1OC | 1 | 310 nM | 77 nM |  |  |  | 
26 | COCC(=O)NCC#Cc1ccc2ncnc(Nc3ccc(Oc4cccc(C(=O)NC(C)(C)C)c4)c(C)c3)c2c1 | 250 | 30 nM | 18 nM |  |  |  | 

Results, then the compound that gave them:

Row | Selectivity ratio [1] | IC50 [2] | IC50 [3] | Vd [4] | clearance [5] | half-life [6] | bioavailability [7] | Structure (SMILES)
27 | 25 | 180 nM | 25 nM |  |  |  |  | CNc1cc2c(Nc3ccc(OC4CCN(C(=O)Nc5c(F)cccc5F)CC4)c(C)c3)ncnc2cn1
28 | > 300 | 33 nM | 18 nM | 0.2 L/kg | 2.5 mL/min/kg | 1 h | 54% | Cc1cc(Nc2ncnc3cnc(N4CCOCC4)cc23)ccc1OC1CCN(C(=O)C2CCCC2)CC1
29 | > 500 | 19 nM | 120 nM |  |  |  |  | COCCOc1ccc2ncnc(Nc3ccc(OC4CCN(C(=O)CC(C)(C)C)CC4)c(C)c3)c2c1
30 | > 660 | 15 nM | 130 nM |  |  |  |  | Cc1cc(Nc2ncnc3cnc(N4CCN(C)CC4)cc23)ccc1Oc1ccc(C(=O)NCC(C)(C)C)cc1
31 | > 230 | < 10 nM | 51 nM |  |  |  |  | Cc1cc(Nc2ncnc3cnc(N(C)C)cc23)ccc1OC1CCN(C(=O)CC(C)(C)C)CC1
32 | > 1000 | < 10 nM | 23 nM |  |  |  |  | Cc1cc(Nc2ncnc3cnc(N4CCOCC4)cc23)ccc1OC1CCN(C(=O)CC(C)(C)C)CC1
33 |  |  | > 10000 nM |  |  |  |  | COCC(=O)NCC#Cc1ccc2ncnc(Nc3ccc(OC4CCN(C(C)=O)CC4)c(C)c3)c2c1
34 | 68 | 20 nM | 21 nM |  |  |  |  | Cc1cc(Nc2ncnc3cnc(N(C)C)cc23)ccc1OC1CCN(C(=O)Nc2c(F)cccc2F)CC1
35 | 400 | 16 nM | 94 nM |  |  |  |  | COCC(=O)NCC#Cc1ccc2ncnc(Nc3ccc(OC4CCN(C(=O)CC(C)(C)C)CC4)c(C)c3)c2c1
36 | 32 | 55 nM | 55 nM |  |  |  |  | Cc1cc(Nc2ncnc3ccc(OCCCN4CCOCC4)cc23)ccc1OC1CCN(C(=O)Nc2c(F)cccc2F)CC1
37 | > 350 | 29 nM | 44 nM |  |  |  |  | COCCOc1ccc2ncnc(Nc3ccc(OC4CCN(C(=O)C5CCCC5)CC4)c(C)c3)c2c1
38 | 210 | 16 nM | 7 nM |  |  |  |  | Cc1cc(Nc2ncnc3cnc(N4CCOCC4)cc23)ccc1OC1CCN(C(=O)Nc2c(F)cccc2F)CC1
39 | > 130 | 76 nM | 100 nM |  |  |  |  | COc1cc2ncnc(Nc3ccc(OC4CCN(C(=O)CC(C)(C)C)CC4)c(C)c3)c2cc1OC
40 | 11 | 530 nM | 260 nM |  |  |  |  | COCCOc1cc2ncnc(Nc3ccc(OC4CCN(C(=O)CC(C)(C)C)CC4)c(C)c3)c2cc1OCCOC
41 | > 290 | 34 nM | 75 nM |  |  |  |  | Cc1cc(Nc2ncnc3ccc(OCCCN4CCOCC4)cc23)ccc1OC1CCN(C(=O)CC(C)(C)C)CC1
42 |  |  | 96 nM |  |  |  |  | COc1ccc2ncnc(Nc3ccc(OC4CCN(C(=O)CC(C)(C)C)CC4)c(C)c3)c2c1
43 |  | 2900 nM | 550 nM |  |  |  |  | COCC(=O)NCC#Cc1ccc2ncnc(Nc3ccc(OC4CCN(C(=O)C5CCCO5)CC4)c(C)c3)c2c1 (stereo unspecified)
44 | > 100 | < 10 nM | 36 nM |  |  |  |  | Cc1cc(Nc2ncnc3cnc(N4CCCC4)cc23)ccc1Oc1ccc(C(=O)NCC(C)(C)C)cc1
